Activity calls are given as the source filed them. No cut-off for these calls is given here.
Columns and labels:
4T1 [1] = test: Inhibition of mouse 4T1 cells adhesion to gelatinous matrix protein-coated surface after 60 mins by ELISA; format: functional, cell-based; details: for IC50: 4T1, 1 h
MCF7 [2] = test: Inhibition of human MCF7 cells adhesion to gelatinous matrix protein-coated surface after 60 mins by ELISA; format: functional, cell-based
Summary of the method: (§1)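 Wells coated with 12% (v/v) Matrigel for 1 h at 37°C, washed with 0.1% BSA RPMI, then blocked 60 min with 0.5% BSA RPMI. Cells pretreated with agents for 60 min at 37°C, then seeded at 2 × 10^4/well and allowed to adhere 30 min. Washed, formalin fixed, crystal violet stained, solubilized in 2% SDS, absorbance at 570 nm. Ratios compare IC50 values across cell lines.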

SK-BR-3 [3] = test: Inhibition of human SK-BR-3 cells adhesion to gelatinous matrix protein-coated surface after 60 mins by ELISA; format: functional, cell-based; summary of the method: as §1
4T1 [4] = test: Cytotoxicity against mouse 4T1 cells after 24 hrs by MTT assay; format: cell-based; details: for IC50: Mus musculus, 4T1, 24 h; for Activity: mouse, 4t1, 24 h
Summary of the method: (§2)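 MTT viability, six replicates. Cells seeded at 6000 per well in 10% FBS RPMI 1640 for 24 h, then exposed to agents at the indicated concentrations in 2% FBS RPMI 1640. DMSO-matched vehicle controls. MTT at 0.5 mg/ml in 10% FBS medium for 2 h at 37°C. Formazan dissolved in DMSO, A570 read.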

[5] = Cytotoxicity against human MCF10A cells after 24 hrs by MTT assay; format: cell-based, MCF-10A; details: for IC50: Homo sapiens, MCF-10A; for Activity: human, mcf-10a; summary of the method: as §2
4T1 [6] = test: Inhibition of mouse 4T1 cells metastasis at 5 uM after 30 mins by Boyden chamber assay; format: functional, cell-based
Summary of the method: (§3)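 Transwell migration (12-μm pore). 5 × 10^4 cells in 0.2% FBS RPMI with agent in the upper insert for 30 min at 37°C, then moved to a well with 10% FBS RPMI for 24 h. Crystal violet stained. Migrated and non-migrated cells eluted with methanol separately, A570 read. % migration computed after background subtraction, expressed relative to vehicle (100%).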

[7] = molecular target: Focal adhesion kinase 1 (Mus musculus) (UniProt P34152); test: Induction of FAK degradation in mouse 4T1 cells at 5 uM after 1 hr by Western blotting; format: cell-based
Chain of Focal adhesion kinase 1 (Mus musculus) (P34152 whole entry): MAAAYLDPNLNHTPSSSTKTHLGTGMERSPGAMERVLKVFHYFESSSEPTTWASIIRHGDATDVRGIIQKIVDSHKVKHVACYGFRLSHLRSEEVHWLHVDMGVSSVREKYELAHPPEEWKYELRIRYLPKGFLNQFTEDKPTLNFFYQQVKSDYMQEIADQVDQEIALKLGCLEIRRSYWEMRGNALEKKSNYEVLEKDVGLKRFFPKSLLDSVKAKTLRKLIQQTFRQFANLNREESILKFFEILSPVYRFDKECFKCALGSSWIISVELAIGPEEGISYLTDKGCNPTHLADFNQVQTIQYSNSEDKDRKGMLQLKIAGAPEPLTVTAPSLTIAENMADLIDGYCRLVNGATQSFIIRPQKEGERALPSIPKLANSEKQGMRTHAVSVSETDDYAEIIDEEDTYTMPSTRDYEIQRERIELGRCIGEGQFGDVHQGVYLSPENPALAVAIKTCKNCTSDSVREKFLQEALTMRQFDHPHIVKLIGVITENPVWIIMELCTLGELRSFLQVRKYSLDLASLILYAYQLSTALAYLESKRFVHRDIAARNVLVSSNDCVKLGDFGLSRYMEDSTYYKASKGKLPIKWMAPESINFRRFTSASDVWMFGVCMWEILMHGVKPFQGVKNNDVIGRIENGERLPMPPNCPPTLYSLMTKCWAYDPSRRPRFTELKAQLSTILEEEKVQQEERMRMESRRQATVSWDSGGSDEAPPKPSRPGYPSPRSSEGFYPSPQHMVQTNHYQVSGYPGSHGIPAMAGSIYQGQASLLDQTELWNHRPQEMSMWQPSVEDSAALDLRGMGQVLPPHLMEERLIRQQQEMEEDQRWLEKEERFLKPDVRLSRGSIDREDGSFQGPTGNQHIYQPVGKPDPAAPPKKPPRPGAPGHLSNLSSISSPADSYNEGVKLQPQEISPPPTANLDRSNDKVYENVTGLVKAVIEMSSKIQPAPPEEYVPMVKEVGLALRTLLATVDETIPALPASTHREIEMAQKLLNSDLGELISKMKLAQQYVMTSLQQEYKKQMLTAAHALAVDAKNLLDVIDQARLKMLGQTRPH

4T1 [8] = test: Effect on actin cytoskeletal structure in mouse 4T1 cells assessed as rapid loss of F-actin fiber-associated detachment from neighbouring cells at 5 uM after 4 hrs by immunocytochemistry; format: functional, cell-based
MCF7 [9] = test: Ratio of IC50 for inhibition of human MCF7 cells adhesion to gelatinous matrix protein-coated surface to IC50 for mouse 4T1 cells adhesion to gelatinous matrix protein-coated surface; format: functional; summary of the method: as §1
SK-BR-3 [10] = test: Ratio of IC50 for inhibition of human SK-BR-3 cells adhesion to gelatinous matrix protein-coated surface to IC50 for mouse 4T1 cells adhesion to gelatinous matrix protein-coated surface; format: functional; summary of the method: as §1
4T1 [11] = test: Inhibition of mouse 4T1 cells adhesion to collagen 4 at 0.5 to => 1 uM after 60 mins by ELISA; format: functional, cell-based
Summary of the method: (§4)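 Wells coated 1 h at 37°C with 2 μg/ml vitronectin or 10 μg/ml collagen IV, fibronectin or laminin. Washed with 0.1% BSA RPMI, blocked 60 min with 0.5% BSA RPMI. 4T1 cells pretreated with agents for 60 min at 37°C, then 2 × 10^4 cells/well allowed to adhere 30 min. Nonadherent cells washed off. Formalin fixed, 0.5% crystal violet stained, dissolved in 2% SDS, A570 read.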

4T1 [12] = test: Inhibition of mouse 4T1 cells adhesion to fibronectin at 0.5 to => 1 uM after 60 mins by ELISA; format: functional, cell-based; summary of the method: as §4
4T1 [13] = test: Inhibition of mouse 4T1 cells adhesion to laminin at 0.5 to => 1 uM after 60 mins by ELISA; format: functional, cell-based; summary of the method: as §4
4T1 [14] = test: Inhibition of mouse 4T1 cells adhesion to vitronectin at 0.5 to => 1 uM after 60 mins by ELISA; format: functional, cell-based; summary of the method: as §4
4T1 [15] = test: Inhibition of mouse 4T1 cells adhesion to collagen 4 at after 60 mins by ELISA; format: functional, cell-based; summary of the method: as §4
4T1 [16] = test: Inhibition of mouse 4T1 cells adhesion to fibronectin at after 60 mins by ELISA; format: functional, cell-based; summary of the method: as §4
4T1 [17] = test: Inhibition of mouse 4T1 cells adhesion to laminin at after 60 mins by ELISA; format: functional, cell-based; summary of the method: as §4
4T1 [18] = test: Inhibition of mouse 4T1 cells adhesion to vitronectin at after 60 mins by ELISA; format: functional, cell-based; summary of the method: as §4
4T1 [19] = test: Effect on actin cytoskeletal structure in mouse 4T1 cells assessed as rapid dissolution of actin stress fibers at 5 uM after 4 hrs by immunocytochemistry; format: functional, cell-based
4T1 [20] = test: Effect on actin cytoskeletal structure in mouse 4T1 cells assessed as impairment of lamellipodia formation at 5 uM after 4 hrs by immunocytochemistry; format: functional, cell-based
4T1 [21] = test: Effect on actin cytoskeletal structure in mouse 4T1 cells assessed as rapid dissolution of F-actin fiber-associated reduction in fluorescent intensity at 5 uM after 4 hrs by immunocytochemistry relative to DMSO; format: functional; design: scale not given: the % may be the effect or the level left
4T1 [22] = test: Effect on actin cytoskeletal structure in mouse 4T1 cells assessed as increase in accumulation of small vesicles surrounding nucleus and endoplasmic reticulum at 5 uM after 4 hrs by immunocytochemistry relative to DMSO; format: functional, cell-based
[23] = molecular target: Focal adhesion kinase 1 (Mus musculus) (UniProt P34152); test: Induction of FAK degradation in mouse 4T1 cells at 5 uM after 1 hr by Western blotting
4T1 [24] = test: Effect on actin cytoskeletal structure in mouse 4T1 cells assessed as rapid dissolution of actin stress fibers at 10 uM after 4 hrs by immunocytochemistry; format: functional, cell-based
4T1 [25] = test: Effect on actin cytoskeletal structure in mouse 4T1 cells assessed as impairment of lamellipodia formation at 10 uM after 4 hrs by immunocytochemistry; format: functional, cell-based
4T1 [26] = test: Effect on actin cytoskeletal structure in mouse 4T1 cells assessed as rapid dissolution of F-actin fiber-associated reduction in fluorescent intensity at 10 uM after 4 hrs by immunocytochemistry relative to DMSO; format: functional; design: scale not given: the % may be the effect or the level left
4T1 [27] = test: Effect on actin cytoskeletal structure in mouse 4T1 cells assessed as increase in accumulation of small vesicles surrounding nucleus and endoplasmic reticulum at 10 uM after 4 hrs by immunocytochemistry relative to DMSO; format: functional, cell-based
4T1 [28] = test: Effect on actin cytoskeletal structure in mouse 4T1 cells assessed as rapid loss of F-actin fiber-associated detachment from neighbouring cells at 10 uM after 4 hrs by immunocytochemistry; format: functional, cell-based
4T1 [29] = test: Inhibition of mouse 4T1 cells adhesion to gelatinous matrix protein-coated surface at 10 uM after 60 mins by ELISA; format: functional; details: 4T1, 1 h
MCF7 [30] = test: Inhibition of human MCF7 cells adhesion to gelatinous matrix protein-coated surface at 100 uM after 60 mins by ELISA; format: functional, cell-based; summary of the method: as §1
SK-BR-3 [31] = test: Inhibition of human SK-BR-3 cells adhesion to gelatinous matrix protein-coated surface at 100 uM after 60 mins by ELISA; format: functional, cell-based; summary of the method: as §1
4T1 [32] = test: Inhibition of mouse 4T1 cells adhesion to collagen 4 at 5 to 100 uM after 60 mins by ELISA; format: functional, cell-based; summary of the method: as §4
4T1 [33] = test: Inhibition of mouse 4T1 cells adhesion to fibronectin at 5 to 100 uM after 60 mins by ELISA; format: functional, cell-based; summary of the method: as §4
4T1 [34] = test: Inhibition of mouse 4T1 cells adhesion to laminin at 5 to 100 uM after 60 mins by ELISA; format: functional, cell-based; summary of the method: as §4
4T1 [35] = test: Inhibition of mouse 4T1 cells adhesion to vitronectin at 5 to 100 uM after 60 mins by ELISA; format: functional, cell-based; summary of the method: as §4
4T1 [36] = test: Inhibition of mouse 4T1 cells metastasis at 50 uM after 30 mins by Boyden chamber assay; format: functional, cell-based; summary of the method: as §3
4T1 [37] = test: Effect on actin cytoskeletal structure in mouse 4T1 cells assessed as rapid dissolution of actin stress fibers at 50 uM after 4 hrs by immunocytochemistry; format: functional, cell-based

Row | SMILES | inhibition (4T1 [1]) | IC50 (4T1 [1]) [nM] | inhibition (MCF7 [2]) | inhibition (SK-BR-3 [3]) | IC50 (4T1 [4]) [nM] | Activity (4T1 [4]) | IC50 [5] [nM] | Activity [5] | inhibition (4T1 [6]) | Activity [7] | other results
1 | Cc1c(C)c2c(c(C)c1OC(=O)CCC(=O)O)CC[C@](C)(/C=C/CC(C)CCCC(C)C)O2 (stereo partly drawn) | Dose-dependent effect | 1300 | Dose-dependent effect | Dose-dependent effect | > 10000 | Dose-dependent effect | 23000 | Dose-dependent effect | Active | Active | 
2 | Cc1c(C)c2c(c(C)c1OCC(=O)O)CC[C@](C)(/C=C/CC(C)CCCC(C)C)O2 (stereo partly drawn) | Dose-dependent effect | 600 | Dose-dependent effect | Dose-dependent effect | > 10000 | Dose-dependent effect | 23000 | Dose-dependent effect | Active |  | Activity (4T1 [8]): Active; IC50 (MCF7 [2]; MCF7, 1 h): 2000 nM; IC50 (SK-BR-3 [3]; SK-BR-3, 1 h): 2000 nM; Ratio IC50 (MCF7 [9]): 3.3; Ratio IC50 (SK-BR-3 [10]): 3.3; inhibition (4T1 [11]): Active; inhibition (4T1 [12]): Active; inhibition (4T1 [13]): Active; inhibition (4T1 [14]): Active; inhibition (4T1 [15]): Dose-dependent effect; inhibition (4T1 [16]): Dose-dependent effect; inhibition (4T1 [17]): Dose-dependent effect; inhibition (4T1 [18]): Dose-dependent effect; Activity (4T1 [19]): Active; Activity (4T1 [20]): Active; Activity (4T1 [21]): 84%; Activity (4T1 [22]): Active; Activity [23]: Active
3 | Cc1c(C)c2c(c(C)c1OCC(=O)O)CC[C@](C)(CCCC(C)CCCC(C)C)O2 (stereo partly drawn) | Dose-dependent effect | 2000 | Dose-dependent effect | Dose-dependent effect | > 10000 | Dose-dependent effect |  | Dose-dependent effect | Active | Active | Activity (4T1 [24]): Active; Activity (4T1 [25]): Active; Activity (4T1 [26]): 70%; Activity (4T1 [27]): Active
4 | Cc1c(C)c2c(c(C)c1OC(=O)CCC(=O)O)CC[C@@](C)(CCC[C@H](C)CCC[C@H](C)CCCC(C)C)O2 [(+)-ALPHA-TOCOPHERYL SUCCINATE] | Dose-dependent effect | 10000 |  | Dose-dependent effect |  |  |  |  |  | inactive | Activity (4T1 [28]): inactive; inhibition at 10 µM (4T1 [29]): 50%; inhibition (MCF7 [30]): inactive; inhibition (SK-BR-3 [31]): inactive; inhibition (4T1 [32]): Active; inhibition (4T1 [33]): Active; inhibition (4T1 [34]): Active; inhibition (4T1 [35]): Active; inhibition (4T1 [36]): inactive; Activity (4T1 [37]): inactive
5 | Cc1c(C)c2c(c(C)c1OC(=O)CCC(=O)O)CC[C@](C)(CCCC(C)CCCC(C)C)O2 (stereo partly drawn) | Dose-dependent effect | 2500 | Dose-dependent effect | Dose-dependent effect | > 10000 | Dose-dependent effect |  | Dose-dependent effect | inactive | inactive | 

Source: ChEMBL document CHEMBL1156017, “alpha-Tocopheryl succinate as a scaffold to develop potent inhibitors of breast cancer cell adhesion” (J Med Chem, 2009)
